# Source: PubChem (Sanford-Burnham Center for Chemical Genomics)
# SUMO1-SIM PPI: modulators of human SUMO1-mediated protein-protein interactions | SUMO1 binding to a labelled peptide, TR-FRET, 1 h | inhibition, % at 20 µM | 360,000 tested, 0.33% active | AID 602429; in the data active = inhibition above about 37%
# Target sequence (P63165 whole entry, looked up): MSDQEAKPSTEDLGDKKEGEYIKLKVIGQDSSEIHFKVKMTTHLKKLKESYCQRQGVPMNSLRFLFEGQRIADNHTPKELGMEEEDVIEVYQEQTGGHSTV
# Scp1 inh: inhibitors of human Scp-1 phosphatase; Recombinant Scp1, phosphopeptide, malachite green phosphate absorbance; inhibition, % at 20 µM; 340,000 tested, 0.88% active; AID 493091;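 active = inhibition above about 50% at 20 µM, limit read from the data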;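 note: plate controls were DMSO wells with enzyme for no effect and wells lacking enzyme for full effect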
# Target sequence (Q9GZU7 76-261 limits assumed): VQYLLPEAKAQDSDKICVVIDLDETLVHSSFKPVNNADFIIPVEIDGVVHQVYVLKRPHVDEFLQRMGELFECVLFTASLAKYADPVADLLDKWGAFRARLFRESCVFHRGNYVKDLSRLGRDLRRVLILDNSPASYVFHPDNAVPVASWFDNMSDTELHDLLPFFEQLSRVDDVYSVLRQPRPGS
#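 Times: enzyme reaction 45 min at room temperature, colour 5 min, stabilisation 30 min. Material: SCP-1 catalytic fragment, aa 76-261. Medium: Acidic Tris acetate buffer with magnesium and detergent. Signal: colorimetric free-phosphate detection, absorbance 630 nm. Read-out basis: % inhibition of SCP-1 phosphate liberation. Reagent: Phosphorylated 17-residue peptide substrate.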
# STEP inh: STEP (human) phosphatase inhibition | 360,000 tested, 0.25% active | recombinant STEP, OMFP fluorogenic substrate, fluorescence | P54829 | inhibition, % at 20 µM;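 active = inhibition at 20 µM, scaled per plate between control wells, above about 37%, limit read from the data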;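 note: 0% = DMSO with enzyme and substrate and 100% = substrate only without enzyme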
#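 medium = Bis-Tris buffer pH 6.0, 2.5 mM DTT, 0.005% Tween 20 | test system = STEP (striatal-enriched tyrosine phosphatase) enzyme, cell-free | measure = normalized % inhibition | compound dosing = 20 µM, 1% DMSO | also added = 25 µM OMFP | schedule = reaction 20 min, ambient temperature | measured by = fluorescence read at 480 nm ex / 540 nm em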
# LMPTP inh: blocks human LMPTP phosphatase | P24666 | recombinant LMPTP-A, OMFP fluorogenic substrate, fluorescence intensity | inhibition, % at 20 µM | 360,000 tested, 0.22% active | AID 651560;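 active = compounds that cut the enzyme signal by at least half of the control window in the single-dose screen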;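 note: plate controls were DMSO wells with enzyme plus substrate for no effect and substrate without enzyme for full effect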
#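 Test system: LMPTP-A phosphatase enzyme; input: 0.625 nM LMPTP-A final; reagent: OMFP substrate, 400 µM final; compound dosing: 20 µM single dose, 3% DMSO; incubation: 50 min dark incubation at room temperature; measured by: endpoint fluorescence intensity from OMFP dephosphorylation; measure: % inhibition relative to no-enzyme and uninhibited control wells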
# DNMT1 inh: DNMT1 (human) enzyme inhibition. P26358. DNMT1 molecular beacon, Hinp1I cleavage, fluorescence. inhibition (reported as % activation of signal), % at 10 µM. 360,000 tested, 0.83% active. AID 588458; in the data active = inhibition above about 50%
# Rpn11 inh: Rpn11 (human) deubiquitinase inhibition. O00487. human 26S proteasome, Ub4-pepOG fluorescence polarization; 20S core pre-blocked with epoxomicin. 360,000 tested, 0.59% active. inhibition, % at 20 µM;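 active = inhibition at 20 µM, scaled to each plate's controls, above about 33%, limit read from the data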
# Target sequence (O00487 whole entry, looked up): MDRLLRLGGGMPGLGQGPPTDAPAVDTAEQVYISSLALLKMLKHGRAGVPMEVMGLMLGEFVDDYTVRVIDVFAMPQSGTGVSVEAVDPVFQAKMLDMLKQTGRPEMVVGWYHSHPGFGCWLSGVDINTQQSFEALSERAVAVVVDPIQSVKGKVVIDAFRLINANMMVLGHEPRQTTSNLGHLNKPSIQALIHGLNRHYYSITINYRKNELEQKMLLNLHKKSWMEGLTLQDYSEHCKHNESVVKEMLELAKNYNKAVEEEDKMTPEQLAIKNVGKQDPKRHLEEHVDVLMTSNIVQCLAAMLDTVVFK
# Beacon interf DR: beacon fluorescence artifact, dose response counter-screen | shares compounds with DNMT1 inh | IC50, µM | molecular beacon fluorescence, spectral interference counter-screen | 200 tested, under 10 active | AID 602382; call rule not given here
# DNMT1 confirm: DNMT1 inhibition confirmation, single concentration | shares compounds with DNMT1 inh | DNMT1 molecular beacon HinP1I cleavage, fluorescence | inhibition, % at 10 µM | 2,300 tested, 8% active | AID 602385;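 active = average inhibition of at least 30% in the single-concentration confirmation test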
# Beacon interf: beacon fluorescence artifact counter-screen; shares compounds with DNMT1 inh; DNMT1 molecular beacon spectral interference counterscreen, fluorescence 485/520; activation (fluorescence interference), % at 10 µM; 2,300 tested, 1% active;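 active = activation of at least 30% at 10 µM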;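 note: DNMT1 catalytic domain with a HinP1I cleavage step and a FAM/dabcyl DNA beacon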
# * marks the source's active call; other numbers are inactive results; · = not tested or not shown. A selection: hits, their analogues and other compounds. The true share with any hit is near 2.3%.
SMILES,SUMO1-SIM PPI,Scp1 inh,STEP inh,LMPTP inh,DNMT1 inh,Rpn11 inh,DNMT1 confirm,Beacon interf,others
CN(CC(=O)Nc1ccccc1Cl)CC(=O)Nc1sc2c(c1C(N)=O)CCC2,4.6,-4.9,1.4,-0.4,-4.2,10.4,·,·,
Cc1cc(C)cc(-n2nnnc2SCC(=O)N2CCOCC2)c1,3.9,0.7,1.4,0.0,78.9*,5.2,-0.4,3.6,
Clc1ccccc1Nc1nnc(-c2ccncc2)s1,-11.2,-8.0,0.3,-0.7,-2.5,-2.9,·,·,
CCn1cc(C(=O)O)c(=O)c2cnc(N3CCN(C(=S)NC(=O)c4ccccc4Cl)CC3)nc21,·,-6.8,·,·,·,·,·,·,
N=C1/C(=C/c2coc3ccccc3c2=O)C(=O)N=C2SC(c3ccco3)=NN12,-5.2,54.2*,-31.0,34.6,65.5*,·,15.7,-11.5,Beacon interf DR=>99
COc1ccc(Cl)cc1C(=O)OCC(=O)NCCNC(=O)COC(=O)c1cc(Cl)ccc1OC,5.8,-1.8,2.5,-1.4,-1.4,-0.5,·,·,
COc1cccc(C(=O)C2CCCN(C(=O)CCC3=NNC(=O)CC3)C2)c1 (centres undefined),1.1,4.5,-1.6,-1.7,0.2,-3.2,·,·,
CCCn1cc(CN2CCC(N3CCC(C(=O)N4CCOCC4)CC3)CC2)c(C)n1,-2.4,-12.3,-1.3,-2.3,-1.1,2.5,·,·,
Cc1nn(CCCC(=O)NCc2ccc(Cl)cc2)c(C)c1[N+](=O)[O-],-2.4,-11.1,1.3,-0.8,68.9*,-0.8,1.7,1.0,
CCOc1cc2c(C#N)c(N(CC)CC)nc(N)c2c(N)n1,48.9*,1.7,7.5,19.6,85.4*,27.5,6.1,6.5,
O=C(O)CCc1ccc(-c2ccc(Br)cc2)n1Cc1ccco1,6.6,1.8,2.0,2.0,72.9*,23.7,9.8,2.0,
NC(=O)CSc1nc2scc(-c3ccco3)c2c(=O)n1-c1ccccc1,13.5,-2.3,4.1,47.2,50.2*,20.8,2.6,1.4,
CCC(=O)N1CCC2(CC1)Oc1ccc(F)cc1C(=O)C21CC(c2ccccc2)=NO1 (centres undefined),5.3,-3.6,1.5,0.1,0.0,-20.2,·,·,
O=C(O)c1cn(C2CCCCC2)c2ccccc2c1=O,-2.2,-0.4,0.9,0.1,-2.3,0.3,·,·,
COc1ccc(Cc2n[nH]c(=O)c3ccccc23)cc1OC,-1.2,-1.1,-0.6,-0.6,7.8,0.5,·,·,
Cc1ccc(S(=O)(=O)NCC(=O)N(CC(=O)NCc2ccco2)Cc2ccccc2)cc1,2.5,-7.5,0.4,-0.3,-0.6,5.4,·,·,
CC(=O)NC(c1cccc(F)c1)c1nc(-c2cc(F)cc(Cl)c2)cs1 (centres undefined),-1.0,·,0.1,30.1,58.5*,13.4,4.9,6.5,
CCn1cc(S(=O)(=O)NCCc2ccc(OC)c(OC)c2)cn1,-2.4,1.0,0.1,0.8,82.7*,5.5,2.9,0.3,
O=C(N[C@@H]1C/C=C\C[C@H](CC(=O)N(CCO)Cc2ccccc2)C(=O)NC[C@@H](c2ccccc2)OC1=O)OCC1c2ccccc2-c2ccccc21,-7.0,-4.4,0.1,3.6,37.4,10.9,·,·,
[O-][n+]1c2ccccc2[n+]([O-])c2cc(O)ccc21,21.1,57.4*,10.7,20.1,56.4*,-31.7,1.9,1.5,
COc1ccc(C(C)(C)C)cc1NC(=O)c1ccc2c(c1)SC1=NS(=O)(=O)CCN12,-1.7,-8.7,-0.4,-0.7,68.9*,5.1,0.0,1.6,
COC(=O)N/N=C/c1cc(N=Nc2ccccc2)ccc1O,-4.9,-14.9,-0.6,3.1,0.6,-3.3,·,·,
O=C(CCCc1ccccc1)NCCS(=O)(=O)N1CCN(c2ccc(F)cc2)CC1,3.3,-3.9,-0.3,-0.1,1.2,1.2,·,·,
Cc1cc(C)n2nc(C(=O)OCC(=O)c3ccccc3Cl)nc2n1,0.6,-2.4,1.5,0.1,-2.4,-0.7,·,·,
C[C@H](CO)N1C[C@H](C)[C@@H](CN(C)C(=O)Nc2ccc3c(c2)OCO3)Oc2ccc(NC(=O)Nc3ccc4c(c3)OCO4)cc2C1=O,-0.9,8.2,-3.3,0.1,-5.1,1.5,·,·,
SMILES,SUMO1-SIM PPI,Scp1 inh,STEP inh,LMPTP inh,DNMT1 inh,Rpn11 inh,DNMT1 confirm,Beacon interf,others
CCC(C)(C)c1ccc2c(c1)C(=O)c1ccccc1C2=O,-18.2,-7.9,1.7,3.5,1.2,-7.9,·,·,
CCN(CC)c1ccc2cc(-c3nnc(-c4ccccc4)o3)c(=O)oc2c1,-14.8,-14.5,-109.3,-1.5,101.6*,0.6,88.2*,134.1*,
CCn1ccnc1CN(C)Cc1cn(-c2ccc(C)cc2)nc1-c1ccc(F)cc1,-1.3,-3.9,2.6,1.6,59.9*,-5.1,1.7,5.7,
Cn1c(=O)n(C)c2cc(NC(=O)c3ccc(F)cc3)ccc21,2.5,4.4,-0.8,-2.1,39.1,-0.2,·,·,
CCCn1nc(C(=O)NNC(=O)CSC(C)C(=O)Nc2cc(C)on2)c2ccccc2c1=O (centres undefined),0.0,-7.1,-2.0,-0.5,-0.9,-0.5,·,·,
CC(C)CCNC(=O)c1onc(CSc2nc3ccccc3[nH]2)c1C(=O)NCCC(C)C,1.4,4.0,0.1,2.7,-7.2,-11.5,·,·,
COc1ccc2cc(/C=N/NC(=O)CSCc3ccc([N+](=O)[O-])cc3)c(Cl)nc2c1,3.7,-7.7,-2.4,0.8,64.5*,33.0,6.0,1.0,
Cc1ccc(N=C2NC(=O)/C(=C/C=C/c3ccco3)S2)cc1,10.8,33.8,5.6,6.0,87.0*,13.4,2.1,3.6,
Cc1ccc(NC(=O)Cn2nnc(C(=O)NCc3ccc(Cl)cc3)c2N)cc1F,0.0,-3.5,-0.6,3.8,24.8,6.3,·,·,
Cc1nc(CC(=O)N/N=C/c2ccc(OCC(=O)O)cc2)cs1,-1.2,23.9,-0.8,1.0,4.7,-6.8,·,·,
